Assays:
9L [1] = experiment: Cellular uptake in rat 9L cells at 5 uCi measured […] by gamma counting; assay type: ADME, cell-based
Method in brief: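 9L rat gliosarcoma cells, grown in DMEM with 10% FCS, were trypsinised and washed in HBSS. About 5×10^5 cells were exposed to 5 μCi tracer in amino-acid-free HBSS for 30 min at 37 °C, 5% CO2, then centrifuged and rinsed twice with ice-cold HBSS. Cells were gamma-counted and decay-corrected, with uptake reported as % of initial dose per 5×10^5 cells ± SD, n=3.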

9L [2] = experiment: Cellular uptake in rat 9L cells at 5 uCi measured […] by gamma counting in presence of system L transport inhibitor BCH; assay type: ADME, cell-based
Method in brief: (§1)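 9L rat gliosarcoma cells (DMEM, 10% FCS, 37 °C, 5% CO2) were trypsinised and washed in HBSS. About 5×10^5 cells took up 5 μCi tracer for 30 min in 0.1 mL amino acid-free HBSS, with inhibitor at 10 mM final (ACS: 3.3 mM each of alanine, cysteine, serine). Cells were spun and rinsed twice with ice-cold HBSS, then gamma counted with decay correction. Triplicates; uptake is % ID per 5×10^5 cells.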

9L [3] = experiment: Cellular uptake in rat 9L cells assessed as inhibition of uptake at 5 uCi measured […] by gamma counting in presence of system L transport inhibitor BCH relative to control; assay type: ADME, cell-based; design: scale not given: the % may be the effect or the level left
Method in brief: (§2)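 9L rat gliosarcoma cells, grown in DMEM with 10% FCS, were trypsinised and washed in HBSS. About 5×10^5 cells were incubated with 5 μCi tracer in amino-acid-free HBSS for 30 min at 37 °C, with or without 10 mM final BCH, MeAIB or ACS (3.3 mM each Ala/Cys/Ser). Cells were washed cold, gamma-counted and decay-corrected. Inhibition is percent of control; triplicates, one-way ANOVA.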

9L [4] = experiment: Cellular uptake in rat 9L cells at 5 uCi measured […] by gamma counting in presence of system A transport inhibitor MeAIB; assay type: ADME, cell-based; method in brief: as §1
9L [5] = experiment: Cellular uptake in rat 9L cells assessed as inhibition of uptake at 5 uCi measured […] by gamma counting in presence of system ASC transport inhibitor ACS relative to control; assay type: ADME, cell-based; design: scale not given: the % may be the effect or the level left; method in brief: as §2
9L [6] = experiment: Cellular uptake in rat 9L cells assessed as inhibition of uptake at 5 uCi measured […] by gamma counting in presence of system A transport inhibitor MeAIB relative to control; assay type: ADME, cell-based; design: scale not given: the % may be the effect or the level left; method in brief: as §2
9L [7] = experiment: Cellular uptake in rat 9L cells at 5 uCi measured per 0.5 million cells by gamma counting in presence of system ASC transport inhibitor ACS
[8] = Biodistribution in tumor of Fischer 344 rat bearing rat 9L cells at 20 uCi, iv after 30 mins; assay type: ADME, organism-based, Neoplasm; settings: in vivo, 0.5 h
Method in brief: (§3)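 Male Fischer 344 rats (200–250 g) carrying intracranial 9L gliosarcoma (5×10^4 cells implanted stereotactically, 10–12 days growth), under ketamine:xylazine anaesthesia. About 20 μCi tracer in 0.5 mL sterile saline given via tail-vein catheter. Groups of 4–5 were killed by intracardiac KCl at 15 (NMeFAMP only), 30, 60 or 120 min. Tissues were weighed and gamma-counted, decay-corrected, and reported as %ID/g, mean ± SD.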

Heart [9] = experiment: Biodistribution in heart of Fischer 344 rat bearing rat 9L cells at 20 uCi, iv after 120 mins; assay type: ADME, organism-based; settings: in vivo, 2 h; method in brief: as §3
Liver [10] = experiment: Biodistribution in liver of Fischer 344 rat bearing rat 9L cells at 20 uCi, iv after 120 mins; assay type: ADME, organism-based; settings: in vivo, 2 h; method in brief: as §3
Kidney [11] = experiment: Biodistribution in kidney of Fischer 344 rat bearing rat 9L cells at 20 uCi, iv after 30 mins; assay type: ADME, organism-based; settings: in vivo, 0.5 h; method in brief: as §3
Bone [12] = experiment: Biodistribution in bone of Fischer 344 rat bearing rat 9L cells at 20 uCi, iv after 120 mins; assay type: ADME, organism-based, Bone element; settings: in vivo, 2 h; method in brief: as §3
Lung [13] = experiment: Biodistribution in lung of Fischer 344 rat bearing rat 9L cells at 20 uCi, iv after 30 mins; assay type: ADME, organism-based; settings: in vivo, 0.5 h; method in brief: as §3
Blood [14] = experiment: Biodistribution in blood of Fischer 344 rat bearing rat 9L cells at 20 uCi, iv after 120 mins; assay type: ADME, organism-based; settings: in vivo, 2 h; method in brief: as §3
Spleen [15] = experiment: Biodistribution in spleen of Fischer 344 rat bearing rat 9L cells at 20 uCi, iv after 30 mins; assay type: ADME, organism-based; settings: in vivo, 0.5 h; method in brief: as §3
Lung [16] = experiment: Biodistribution in lung of Fischer 344 rat bearing rat 9L cells at 20 uCi, iv after 60 mins; assay type: ADME, organism-based; settings: in vivo, 1 h; method in brief: as §3
Brain = experiment: Biodistribution in brain of Fischer 344 rat bearing rat 9L cells at 20 uCi, iv after 30 mins; settings: in vivo, 0.5 h
Bone [17] = experiment: Biodistribution in bone of Fischer 344 rat bearing rat 9L cells at 20 uCi, iv after 30 mins; assay type: ADME, organism-based, Bone element; settings: in vivo, 0.5 h; method in brief: as §3
Heart [18] = experiment: Biodistribution in heart of Fischer 344 rat bearing rat 9L cells at 20 uCi, iv after 30 mins; assay type: ADME, organism-based; settings: in vivo, 0.5 h; method in brief: as §3
[19] = Ratio of drug level from tumor to brain of Fischer 344 rat bearing rat 9L cells at 20 uCi, iv after 120 mins; assay type: ADME, organism-based; settings: in vivo, 2 h
Pancreas [20] = experiment: Biodistribution in pancreas of Fischer 344 rat bearing rat 9L cells at 20 uCi, iv after 30 mins; assay type: ADME, organism-based; settings: in vivo, 0.5 h; method in brief: as §3
Muscle tissue [21] = experiment: Biodistribution in muscle of Fischer 344 rat bearing rat 9L cells at 20 uCi, iv after 30 mins; assay type: ADME, organism-based; settings: in vivo, 0.5 h; method in brief: as §3
[22] = Ratio of drug level from tumor to brain of Fischer 344 rat bearing rat 9L cells at 20 uCi, iv after 60 mins; settings: in vivo, 1 h
[23] = Biodistribution in testis of Fischer 344 rat bearing rat 9L cells at 20 uCi, iv after 30 mins; assay type: ADME, organism-based; settings: in vivo, 0.5 h; method in brief: as §3
Blood [24] = experiment: Biodistribution in blood of Fischer 344 rat bearing rat 9L cells at 20 uCi, iv after 60 mins; assay type: ADME, organism-based; settings: in vivo, 1 h; method in brief: as §3
Liver [25] = experiment: Biodistribution in liver of Fischer 344 rat bearing rat 9L cells at 20 uCi, iv after 60 mins; assay type: ADME, organism-based; settings: in vivo, 1 h; method in brief: as §3
Bone [26] = experiment: Biodistribution in bone of Fischer 344 rat bearing rat 9L cells at 20 uCi, iv after 60 mins; assay type: ADME, organism-based, Bone element; settings: in vivo, 1 h; method in brief: as §3
Kidney [27] = experiment: Biodistribution in kidney of Fischer 344 rat bearing rat 9L cells at 20 uCi, iv after 60 mins; assay type: ADME, organism-based; settings: in vivo, 1 h; method in brief: as §3
Pancreas [28] = experiment: Biodistribution in pancreas of Fischer 344 rat bearing rat 9L cells at 20 uCi, iv after 120 mins; assay type: ADME, organism-based; settings: in vivo, 2 h; method in brief: as §3
Blood [29] = experiment: Biodistribution in blood of Fischer 344 rat bearing rat 9L cells at 20 uCi, iv after 30 mins; assay type: ADME, organism-based; settings: in vivo, 0.5 h; method in brief: as §3
[30] = Biodistribution in tumor of Fischer 344 rat bearing rat 9L cells at 20 uCi, iv after 30 mins; settings: in vivo, 0.5 h
Lung [31] = experiment: Biodistribution in lung of Fischer 344 rat bearing rat 9L cells at 20 uCi, iv after 120 mins; assay type: ADME, organism-based; settings: in vivo, 2 h; method in brief: as §3
[32] = Biodistribution in testis of Fischer 344 rat bearing rat 9L cells at 20 uCi, iv after 60 mins; assay type: ADME, organism-based; settings: in vivo, 1 h; method in brief: as §3
[33] = Biodistribution in testis of Fischer 344 rat bearing rat 9L cells at 20 uCi, iv after 120 mins; assay type: ADME, organism-based; settings: in vivo, 2 h; method in brief: as §3
Liver [34] = experiment: Biodistribution in liver of Fischer 344 rat bearing rat 9L cells at 20 uCi, iv after 30 mins; assay type: ADME, organism-based; settings: in vivo, 0.5 h; method in brief: as §3
Kidney [35] = experiment: Biodistribution in kidney of Fischer 344 rat bearing rat 9L cells at 20 uCi, iv after 120 mins; assay type: ADME, organism-based; settings: in vivo, 2 h; method in brief: as §3
Spleen [36] = experiment: Biodistribution in spleen of Fischer 344 rat bearing rat 9L cells at 20 uCi, iv after 120 mins; assay type: ADME, organism-based; settings: in vivo, 2 h; method in brief: as §3
Pancreas [37] = experiment: Biodistribution in pancreas of Fischer 344 rat bearing rat 9L cells at 20 uCi, iv after 60 mins; assay type: ADME, organism-based; settings: in vivo, 1 h; method in brief: as §3
[38] = rat, in vivo, iv, 1 h
Muscle tissue [39] = experiment: Biodistribution in muscle of Fischer 344 rat bearing rat 9L cells at 20 uCi, iv after 120 mins; assay type: ADME, organism-based; settings: in vivo, 2 h; method in brief: as §3
[40] = rat, in vivo, iv, 1 h; remark: listed apart in the source
Spleen [41] = experiment: Biodistribution in spleen of Fischer 344 rat bearing rat 9L cells at 20 uCi, iv after 60 mins; assay type: ADME, organism-based; settings: in vivo, 1 h; method in brief: as §3
Heart [42] = experiment: Biodistribution in heart of Fischer 344 rat bearing rat 9L cells at 20 uCi, iv after 60 mins; assay type: ADME, organism-based; settings: in vivo, 1 h; method in brief: as §3
Muscle tissue [43] = experiment: Biodistribution in muscle of Fischer 344 rat bearing rat 9L cells at 20 uCi, iv after 60 mins; assay type: ADME, organism-based; settings: in vivo, 1 h; method in brief: as §3

## C[C@](N)(CF)C(=O)O.Cl
9L [1]
  Drug uptake: 13.06 %ID
9L [2]
  Drug uptake: 4.27 %ID
9L [3]
  Activity: 67%
9L [4]
  Drug uptake: 5.51 %ID
9L [5]
  Activity: 87%
9L [6]
  Activity: 58%
9L [7]
  Drug uptake: 1.7 %ID

## C[C@@](N)(C[18F])C(=O)O.Cl
[8]
  Ratio: 21.1
Heart [9]
  Drug uptake: 0.34 % ID/g
Liver [10]
  Drug uptake: 0.42 % ID/g
Kidney [11]
  Drug uptake: 8.71 % ID/g
Bone [12]
  Drug uptake: 0.31 % ID/g
Lung [13]
  Drug uptake: 0.67 % ID/g
Blood [14]
  Drug uptake: 0.32 % ID/g
Spleen [15]
  Drug uptake: 0.73 % ID/g
Lung [16]
  Drug uptake: 0.47 % ID/g
Brain
  Drug uptake: 0.07 % ID/g
Bone [17]
  Drug uptake: 0.3 % ID/g
Heart [18]
  Drug uptake: 0.43 % ID/g
[19]
  Ratio: 27.7
Pancreas [20]
  Drug uptake: 3.75 % ID/g
Muscle tissue [21]
  Drug uptake: 0.47 % ID/g
[22]
  Ratio: 30.9
[23]
  Drug uptake: 0.19 % ID/g
Blood [24]
  Drug uptake: 0.4 % ID/g
Liver [25]
  Drug uptake: 0.54 % ID/g
Bone [26]
  Drug uptake: 0.3 % ID/g
Kidney [27]
  Drug uptake: 7.62 % ID/g
Pancreas [28]
  Drug uptake: 2.79 % ID/g
Blood [29]
  Drug uptake: 0.58 % ID/g
[30]
  Drug uptake: 1.38 % ID/g
Lung [31]
  Drug uptake: 0.36 % ID/g
[32]
  Drug uptake: 0.16 % ID/g
[33]
  Drug uptake: 0.17 % ID/g
Liver [34]
  Drug uptake: 0.61 % ID/g
Kidney [35]
  Drug uptake: 6.88 % ID/g
Spleen [36]
  Drug uptake: 0.51 % ID/g
Pancreas [37]
  Drug uptake: 3.91 % ID/g
[38]
  Drug uptake: 1.82 % ID/g
Muscle tissue [39]
  Drug uptake: 0.36 % ID/g
[40]
  Drug uptake: 0.06 % ID/g
Spleen [41]
  Drug uptake: 0.62 % ID/g
Heart [42]
  Drug uptake: 0.41 % ID/g
Muscle tissue [43]
  Drug uptake: 0.37 % ID/g

## C[C@@](N)(CF)C(=O)O.Cl
9L [1]
  Drug uptake: 4.77 %ID
9L [2]
  Drug uptake: 1.21 %ID
9L [3]
  Activity: 75%
9L [4]
  Drug uptake: 3.29 %ID
9L [5]
  Activity: 72%
9L [6]
  Activity: 31%
9L [7]
  Drug uptake: 1.33 %ID

## CN[C@@](C)(CF)C(=O)O.Cl
9L [1]
  Drug uptake: 7.08 %ID
9L [2]
  Drug uptake: 3.26 %ID
9L [3]
  Activity: 54%
9L [4]
  Drug uptake: 0.6 %ID
9L [5]
  Activity: 89%
9L [6]
  Activity: 92%
9L [7]
  Drug uptake: 0.75 %ID

Reference: ChEMBL document CHEMBL1154842, “Synthesis, radiolabeling, and biological evaluation of (R)- and (S)-2-amino-3-[(18)F]fluoro-2-methylpropanoic acid (FAMP) and (R)- and (S)-3-[(18)F]fluoro-2-methyl-2-N-(methylamino)propanoic acid (NMeFAMP) as potential PET radioligands for imaging brain tumors” (J Med Chem, 2010)
